Active and inactive are the calls of the source. The rule behind the calls is not given here.
Key:
HCT-116 [1] = assay: Cytotoxicity against human HCT116 cells after 72 hrs by sulforhodamine B and MTT assay; format: functional, cell-based; details: HCT-116, 72 h
Summary of the method: (§1)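 Log-phase cells were plated overnight and exposed for 72 h to a 5-concentration gradient, in triplicate wells. SRB arm: 10% cold TCA fixation for 1 h at 4 °C, 4 mg/ml SRB in 1% acetic acid for 15 min, dye dissolved in 10 mM Tris-HCl, read at 520 nm. MTT arm: 5 mg/mL MTT for 4 h at 37 °C, SDS-isobutanol-HCl solubilisation for 12–20 h, read at 570 nm. IC50 by Logit method from at least 3 independent tests.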

MCF7 = assay: Cytotoxicity against human MCF7 cells after 72 hrs by sulforhodamine B and MTT assay; format: functional, cell-based; details: MCF7, 72 h; summary of the method: as §1
[2] = target: DNA topoisomerase 2-alpha (Homo sapiens) (UniProt P11388); assay: Inhibition of human topoisomerase 2-mediated decatenation of kinetoplast DNA at 100 uM after 15 mins by agarose gel electrophoresis
Chain of DNA topoisomerase 2-alpha (Homo sapiens) (P11388 whole entry): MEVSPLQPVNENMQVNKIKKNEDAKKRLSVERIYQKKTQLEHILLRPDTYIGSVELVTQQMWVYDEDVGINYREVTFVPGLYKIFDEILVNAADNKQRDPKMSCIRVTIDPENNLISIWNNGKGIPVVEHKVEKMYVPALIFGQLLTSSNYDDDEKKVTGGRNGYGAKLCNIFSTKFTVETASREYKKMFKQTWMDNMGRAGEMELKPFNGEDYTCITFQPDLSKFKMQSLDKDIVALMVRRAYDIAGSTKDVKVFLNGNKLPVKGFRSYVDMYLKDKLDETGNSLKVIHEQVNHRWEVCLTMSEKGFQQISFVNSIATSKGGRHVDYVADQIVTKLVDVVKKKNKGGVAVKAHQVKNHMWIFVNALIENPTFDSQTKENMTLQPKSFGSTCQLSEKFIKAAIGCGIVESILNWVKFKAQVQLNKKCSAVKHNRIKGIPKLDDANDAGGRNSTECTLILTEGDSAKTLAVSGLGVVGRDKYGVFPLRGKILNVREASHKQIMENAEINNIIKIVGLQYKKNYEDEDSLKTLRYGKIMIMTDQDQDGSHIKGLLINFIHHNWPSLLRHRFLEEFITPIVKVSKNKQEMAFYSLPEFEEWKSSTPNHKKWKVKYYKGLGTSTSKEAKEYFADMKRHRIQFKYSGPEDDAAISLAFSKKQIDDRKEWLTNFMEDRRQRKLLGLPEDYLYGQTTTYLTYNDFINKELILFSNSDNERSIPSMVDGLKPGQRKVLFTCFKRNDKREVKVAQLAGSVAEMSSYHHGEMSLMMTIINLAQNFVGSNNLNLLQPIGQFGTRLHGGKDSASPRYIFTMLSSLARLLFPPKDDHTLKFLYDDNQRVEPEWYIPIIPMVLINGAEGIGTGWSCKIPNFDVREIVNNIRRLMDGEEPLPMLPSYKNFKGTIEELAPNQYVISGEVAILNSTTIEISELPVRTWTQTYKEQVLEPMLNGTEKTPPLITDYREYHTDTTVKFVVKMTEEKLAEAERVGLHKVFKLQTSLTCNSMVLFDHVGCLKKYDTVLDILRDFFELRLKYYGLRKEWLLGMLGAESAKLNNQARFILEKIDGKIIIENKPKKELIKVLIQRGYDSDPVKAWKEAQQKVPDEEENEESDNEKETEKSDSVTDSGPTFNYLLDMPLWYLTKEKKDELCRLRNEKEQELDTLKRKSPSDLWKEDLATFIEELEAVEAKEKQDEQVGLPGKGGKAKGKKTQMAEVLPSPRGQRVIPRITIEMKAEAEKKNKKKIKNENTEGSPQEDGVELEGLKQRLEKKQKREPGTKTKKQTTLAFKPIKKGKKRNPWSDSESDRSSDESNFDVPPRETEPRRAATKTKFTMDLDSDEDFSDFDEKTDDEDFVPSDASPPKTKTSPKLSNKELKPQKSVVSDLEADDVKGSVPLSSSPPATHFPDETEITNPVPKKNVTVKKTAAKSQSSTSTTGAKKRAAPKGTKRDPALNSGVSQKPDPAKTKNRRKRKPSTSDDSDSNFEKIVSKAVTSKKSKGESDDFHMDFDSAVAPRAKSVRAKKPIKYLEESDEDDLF
Summary of the method: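 ATP-dependent kDNA decatenation by 1 unit Topo II in 50 mM Tris-HCl pH 7.7, 50 mM KCl, 5 mM MgCl2, 1 mM ATP, 0.5 mM DTT, 0.5 mM EDTA and BSA, run for 15 min at 37 °C. Stopped with 10% SDS, then run on 1% agarose in TAE at 4 V/cm for 1 h and stained with ethidium bromide.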

KB [3] = assay: Cytotoxicity against human KB cells after 72 hrs by sulforhodamine B and MTT assay; format: functional, cell-based; summary of the method: as §1
HL-60 [4] = assay: Induction of apoptosis in human HL60 cells assessed as DNA fragmentation at 10 uM after 36 hrs by gel electrophoresis; format: functional, cell-based
Summary of the method: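 HL-60 cells were seeded and exposed to compound for 36 h. Harvested cells were lysed with an equal volume of 1.2% SDS, and the fragmented DNA was extracted and resolved by gel electrophoresis.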

HCT-116 [5] = assay: Cell cycle arrest in human HCT116 cells assessed as accumulation at G2/M phase at 1 to 10 uM after 24 hrs using propidium iodide stain by FACS-flow cytometry; format: functional, cell-based
KB [6] = assay: Cytotoxicity against vincristine-selected multi drug-resistant human KB cells after 72 hrs by sulforhodamine B and MTT assay; format: functional, cell-based
Summary of the method: (§2)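 Log-phase cells were seeded, preincubated (overnight for SRB, 24 h for MTT), then given a five-concentration gradient in triplicate wells for 72 h. For MTT, reagent was added for 4 h at 37 °C, solubilized in SDS-isobutanol-HCl for 12-20 h, and read at 570 nm. IC50 was derived by the Logit method from at least 3 independent tests.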

HL-60 [7] = assay: Cell cycle arrest in human HL60 cells assessed as accumulation at G0/G1 phase at 10 uM after 24 hrs using propidium iodide stain by FACS-flow cytometry (reference value: 39%); format: functional
HL-60 [8] = assay: Cell cycle arrest in human HL60 cells assessed as accumulation at S phase at 1 uM after 24 hrs using propidium iodide stain by FACS-flow cytometry (reference value: 38.4%); format: functional
HL-60 [9] = assay: Cell cycle arrest in human HL60 cells assessed as accumulation at G0/G1 phase at 1 uM after 24 hrs using propidium iodide stain by FACS-flow cytometry (reference value: 39%); format: functional
HCT-116 [10] = assay: Cell cycle arrest in human HCT116 cells assessed as accumulation at G0/G1 phase after 24 hrs using propidium iodide stain by FACS-flow cytometry; format: functional, cell-based
HCT-116 [11] = assay: Cell cycle arrest in human HCT116 cells assessed as accumulation at G0/G1 phase at 1 to 10 uM using propidium iodide stain by FACS-flow cytometry; format: functional, cell-based; details: TDE = time-dependent effect
HL-60 [12] = assay: Cell cycle arrest in human HL60 cells assessed as accumulation at G0/G1 phase at 1 to 10 uM using propidium iodide stain by FACS-flow cytometry; format: functional, cell-based; details: TDE = time-dependent effect
HL-60 [13] = assay: Cell cycle arrest in human HL60 cells assessed as accumulation at G2/M phase at 1 uM after 24 hrs using propidium iodide stain by FACS-flow cytometry (reference value: 22.6%); format: functional
HL-60 [14] = assay: Cell cycle arrest in human HL60 cells assessed as accumulation at G2/M phase after 24 hrs using propidium iodide stain by FACS-flow cytometry; format: functional, cell-based
HL-60 [15] = assay: Cell cycle arrest in human HL60 cells assessed as accumulation at G2/M phase at 10 uM after 24 hrs using propidium iodide stain by FACS-flow cytometry (reference value: 22.6%); format: functional
KB [16] = assay: Resistance index, ratio of IC50 for vincristine-selected multi drug-resistant human KB cells to IC50 for human KB cells; format: functional
Summary of the method: (§3)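 Resistance factor is the IC50 in the resistant line divided by the IC50 in the parental line. Both IC50s come from 72 h SRB/MTT growth-inhibition assays, derived by the Logit method from at least 3 independent tests.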

K562 [17] = assay: Cytotoxicity against adriamycin-selected multi drug-resistant human K562 cells after 72 hrs by sulforhodamine B and MTT assay; format: functional, cell-based; details: K562, 72 h; summary of the method: as §2
HL-60 [18] = assay: Cell cycle arrest in human HL60 cells assessed as accumulation at S phase at 10 uM after 24 hrs using propidium iodide stain by FACS-flow cytometry (reference value: 38.4%); format: functional
HL-60 [19] = assay: Cell cycle arrest in human HL60 cells assessed as accumulation at G2/M phase at 1 to 10 uM using propidium iodide stain by FACS-flow cytometry; format: functional, cell-based; details: TDE = time-dependent effect
K562 [20] = assay: Resistance index, ratio of IC50 for adriamycin-selected multi drug-resistant human K562 cells to IC50 for human K562 cells; format: functional; summary of the method: as §3
HCT-116 [21] = assay: Cell cycle arrest in human HCT116 cells assessed as accumulation at G0/G1 phase at 1 to 10 uM after 24 hrs using propidium iodide stain by FACS-flow cytometry; format: functional, cell-based
K562 [22] = assay: Cytotoxicity against human K562 cells after 72 hrs by sulforhodamine B and MTT assay; format: functional, cell-based; details: K562, 72 h; summary of the method: as §2
HL-60 [23] = assay: Cell cycle arrest in human HL60 cells assessed as accumulation at G0/G1 phase after 24 hrs using propidium iodide stain by FACS-flow cytometry; format: functional, cell-based
HCT-116 [24] = assay: Cell cycle arrest in human HCT116 cells assessed as accumulation at G2/M phase at 1 to 10 uM using propidium iodide stain by FACS-flow cytometry; format: functional, cell-based; details: TDE = time-dependent effect
HCT-116 [25] = assay: Cell cycle arrest in human HCT116 cells assessed as accumulation at G2/M phase after 24 hrs using propidium iodide stain by FACS-flow cytometry; format: functional, cell-based

inhibition [2] | Structure (SMILES) | IC50 (HCT-116 [1]) [µM] | IC50 (MCF7) [µM] | IC50 (KB [3]) [µM] | IC50 (KB [6]) [µM] | Ratio IC50 (KB [16]) | IC50 (K562 [17]) [µM] | Ratio IC50 (K562 [20]) | IC50 (K562 [22]) [µM] | other results
Active | COc1cc2c(O[C@@H]3O[C@@H]4CO[C@@H](C(C)C)O[C@H]4[C@H](O)[C@H]3O)c3c(c(-c4ccc5c(c4)OCO5)c2cc1OC)C(=O)OC3 | 0.016 | 0.0002 | 0.0006 | – | – | – | – | – | –
inactive | COC[C@H]1O[C@@H](Oc2c3c(c(-c4ccc5c(c4)OCO5)c4cc(OC)c(OC)cc24)C(=O)OC3)[C@H](O)[C@@H](O)[C@H]1O | > 10 | > 10 | 4.1 | – | – | – | – | – | –
Active | COc1cc2c(O[C@@H]3O[C@@H]4CO[C@@H](C)O[C@H]4[C@H](O)[C@H]3O)c3c(c(-c4ccc5c(c4)OCO5)c2cc1OC)C(=O)OC3 | 0.008 | 0.004 | 0.003 | 0.076 | 25.3 | 0.853 | 19.4 | 0.044 | Activity (HL-60 [4]): Active; Activity (HCT-116 [5]): Active; Activity (HL-60 [7]): 56.2%; Activity (HL-60 [8]): 23.4%; Activity (HL-60 [9]): 53.6%; Activity (HCT-116 [10]): Dose-dependent effect; Activity (HCT-116 [11]): tde; Activity (HL-60 [12]): tde; Activity (HL-60 [13]): 22.9%; Activity (HL-60 [14]): Dose-dependent effect; Activity (HL-60 [15]): 24.6%; Activity (HL-60 [18]): 19.2%; Activity (HL-60 [19]): tde; Activity (HCT-116 [21]): Active; Activity (HL-60 [23]): Dose-dependent effect; Activity (HCT-116 [24]): tde; Activity (HCT-116 [25]): Dose-dependent effect
– | COc1cccc2c1C(=O)c1c(O)c3c(c(O)c1C2=O)C[C@@](O)(C(=O)CO)C[C@@H]3O[C@H]1C[C@H](N)[C@H](O)[C@H](C)O1 [DOXORUBICIN] | – | – | – | – | – | – | 132.2 | – | –
inactive | COc1cc([C@@H]2c3cc4c(cc3[C@@H](O[C@@H]3O[C@@H]5CO[C@@H](C)O[C@H]5[C@H](O)[C@H]3O)[C@H]3COC(=O)[C@H]23)OCO4)cc(OC)c1O [ETOPOSIDE] | 0.91 | 1.09 | 0.85 | 153 | 180.3 | 243 | 47.1 | 5.16 | –
– | CC[C@]1(O)C[C@H]2CN(CCc3c([nH]c4ccccc34)[C@@](C(=O)OC)(c3cc4c(cc3OC)N(C=O)[C@H]3[C@@](O)(C(=O)OC)[C@H](OC(C)=O)[C@]5(CC)C=CCN6CC[C@]43[C@@H]65)C2)C1 [VINCRISTINE] | – | – | 0.003 | 1.61 | 536.7 | – | – | – | –
Active | COc1cc2c(O)c3c(c(-c4ccc5c(c4)OCO5)c2cc1OC)C(=O)OC3 [DIPHYLLIN] | 3.54 | 0.54 | 0.78 | 3.15 | 4 | 23.5 | 14.1 | 1.67 | –

Structure (SMILES) | inhibition [2] | IC50 (HCT-116 [1]) [µM] | IC50 (MCF7) [µM] | IC50 (KB [3]) [µM] | IC50 (KB [6]) [µM] | Ratio IC50 (KB [16]) | IC50 (K562 [17]) [µM] | Ratio IC50 (K562 [20]) | IC50 (K562 [22]) [µM] | other results
COc1cc2c(O[C@@H]3O[C@H](CO)[C@@H](O)[C@H](O)[C@H]3O)c3c(c(-c4ccc5c(c4)OCO5)c2cc1OC)C(=O)OC3 | inactive | 9.67 | 2.44 | > 10 | – | – | – | – | – | –
COc1cc2c(O[C@H]3O[C@@H](C)[C@@H](OC(C)=O)[C@@H](O)[C@@H]3O)c3c(c(-c4ccc5c(c4)OCO5)c2cc1OC)C(=O)OC3 [4'-O-ACETYLPATENTIFLORIN B] | Active | 0.27 | 0.11 | 0.14 | – | – | – | – | – | –
